From ChEMBL document CHEMBL4622976, “Development of pH/Glutathione-Responsive Theranostic Agents Activated by Glutathione S-Transferase π for Human Colon Cancer” (J Med Chem, 2020)
pIC50: −log10 of the molar value.

How the values were obtained:
[1] = Drug metabolism assessed as GSTpi (unknown origin) mediated 1-(3,4,5-trimethoxyphenyl)-9H-pyrido[3,4-b]indol-3-amine formation at 40 uM in presence of 0.8 mM GSH by HPLC analysis; type: ADME; details: human
In short: (§1)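 HPLC measurement of amine release after incubating compound (40 µM) with GSH (0.8 mM) and GSTπ or GSTα at 0.03 µg/ml.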

[2] = Drug metabolism assessed as GSTalpha (unknown origin) mediated 1-(3,4,5-trimethoxyphenyl)-9H-pyrido[3,4-b]indol-3-amine formation at 40 uM in presence of 0.8 mM GSH by HPLC analysis; type: ADME; details: human; in short: as §1
[3] = Drug metabolism assessed as GSTpi (unknown origin) mediated compound fluorescence activation at 1 uM in presence of 1 mM Zn2+ by HPLC analysis; type: ADME; details: human
In short: (§2)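 Selectivity test: compound (1 µM) with catalytic GSTπ and each analyte in water with 1% (v/v) DMSO at pH 4.0, 37 °C for 0.5 h. Analytes were cations at 1 mM; amino acids, vitamin C, Na2S and GSH at 100 µM. Readout was fluorescence emission spectra (excitation 440 nm, recorded 450–650 nm).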

[4] = Drug metabolism assessed as GSTpi (unknown origin) mediated compound fluorescence activation at 1 uM in presence of 1 mM Cu2+ by HPLC analysis; type: ADME; details: human; in short: as §2
[5] = Drug metabolism assessed as GSTpi (unknown origin) mediated compound fluorescence activation at 1 uM in presence of 1 mM Fe2+ by HPLC analysis; type: ADME; details: human; in short: as §2
[6] = Drug metabolism assessed as GSTpi (unknown origin) mediated compound fluorescence activation at 1 uM in presence of 100 uM histidine by HPLC analysis; type: ADME; details: human; in short: as §2
[7] = Drug metabolism assessed as GSTpi (unknown origin) mediated compound fluorescence activation at 1 uM in presence of 100 uM alanine by HPLC analysis; type: ADME; details: human; in short: as §2
[8] = Drug metabolism assessed as GSTpi (unknown origin) mediated compound fluorescence activation at 1 uM in presence of 100 uM cysteine by HPLC analysis; type: ADME; details: human; in short: as §2
[9] = Drug metabolism assessed as GSTpi (unknown origin) mediated compound fluorescence activation at 1 uM in presence of 100 uM glycine by HPLC analysis; type: ADME; details: human; in short: as §2
[10] = Drug metabolism assessed as GSTpi (unknown origin) mediated compound fluorescence activation at 1 uM in presence of 100 uM vitamin C by HPLC analysis; type: ADME; details: human; in short: as §2
[11] = Drug metabolism assessed as GSTpi (unknown origin) mediated compound fluorescence activation at 1 uM in presence of 100 uM Na2S by HPLC analysis; type: ADME; details: human; in short: as §2
[12] = Drug uptake in human CCD-841 cells at 1 uM measured within 10 mins by confocal fluorescence microscopy; type: ADME, cell-based
In short: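 Cells were seeded at 2×10^5 in glass-bottom dishes and allowed to attach. Medium was then replaced with DMEM containing 1 µM compound. Confocal images were taken every minute for 60 min with a 40× water objective, 405 nm laser and 480–530 nm filter. Intracellular fluorescence intensity was quantified.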

[13] = Drug uptake in lysosome of human CCD-841 cells at 1 uM incubated for 60 mins by Lyso-tracker based confocal fluorescence microscopy; type: ADME; details: 1 h
In short: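 HT29 and CCD841 cells were seeded at 2×10^5 in glass-bottom dishes. They were co-incubated in DMEM with compound (1 µM) and LysoTracker Red DND-99 (1 µM). Confocal imaging used a 40× water objective. Compound channel: 405 nm laser, 480–530 nm filter. LysoTracker channel: 561 nm laser, 580–630 nm filter.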

[14] = Antiproliferative activity against rat 9L-2 cells by MTT assay; type: functional, cell-based
In short: (§3)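 MTT assay. Cells were grown in DMEM/RPMI 1640 with 10% FBS, penicillin and streptomycin at 37 °C under 5% CO2. After a PBS wash, cells got 0.5 mg/mL MTT for 3 h at 37 °C. Formazan was dissolved in DMSO and absorbance read at 570 nm. Inhibition was expressed as a percentage and IC50 calculated. Means ± SD come from three separate experiments.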

[15] = Cytotoxicity against human CCD-841 cells by MTT assay; type: cell-based; in short: as §3
[16] = Drug localization in tumor of intra-operative mouse xenografted with human HT-29/Luc cells at 40 mg/kg, iv measured after 1 hrs post dose by fluorescence imaging assay; type: ADME, organism-based, Neoplasm; details: in vivo
In short: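 Mice carrying subcutaneous HT29 tumours (1×10^6 cells, grown 3–4 weeks) received 40 mg/kg iv. They were imaged under 1% pentobarbital at 0, 1, 2, 4, 8 and 24 h post-injection (465 nm excitation filter, GFP emission filter). Excised tumours and major organs were then imaged ex vivo.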

[17] = Toxicity in ip dosed ICR mouse for 14 days; type: organism-based; details: in vivo
In short: (§4)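 Female ICR mice, randomised, n = 10 per group. Single intraperitoneal dose of 240.0, 300.0, 375.0, 468.8 or 585.9 mg/kg, or vehicle. Deaths recorded at 1 h, 4 h, days 1–4 and days 5–14. Body weight, drinking, eating and activity observed over 14 days. Survival percentage taken on day 14; LD50 derived from the dose–mortality data.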

[18] = Toxicity in ICR mouse assessed as induction of animal death at 240 to 375 mg/kg, ip measured after 1 day; type: organism-based; details: in vivo, 24 h; in short: as §4
[19] = Toxicity in ICR mouse assessed as induction of animal death at 240 to 300 mg/kg, ip measured after 2 days; type: organism-based; details: in vivo, 48 h; in short: as §4
[20] = Toxicity in ICR mouse assessed as induction of animal death at 240 to 468.8 mg/kg, ip measured after 5 to 14 days; type: organism-based; details: in vivo; in short: as §4
[21] = Toxicity in ICR mouse assessed as induction of animal survival rate at 585.9 mg/kg, ip measured after 14 days; type: organism-based; details: in vivo; in short: as §4
[22] = Toxicity in BALB/c mouse xenografted with human hT-29 cells assessed as effect on body mass at 20 to 40 mg/kg, ip dosed every day for 21 days; type: organism-based; details: in vivo, 504 h
In short: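 Female BALB/c nude mice, 5-6 weeks old, inoculated subcutaneously with 1×10^6 HT29 cells. At tumor volume 100 mm³, animals randomized to compound or saline, given intraperitoneally every day for 21 days. Body weight recorded every three days; animals euthanized at 20% weight loss. Tumor volume = ½(L×W²) from caliper measurements; tumors excised and weighed at the end.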

HT-29 [23] = test: Induction of apoptosis in human HT-29 cells assessed as reduction in Bcl2 protein level incubated for 72 hrs by Western blot analysis; type: functional, cell-based
In short: (§5)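 HT29 cells (1.5×10^5/mL) were treated for 72 h and lysed. Lysate (0.05 mg/lane) was run on 12% SDS-PAGE and transferred to nitrocellulose. After blocking in 5% non-fat milk, blots were probed for Bax, Bcl-2, cleaved caspase-3, cleaved PARP, LC3, p62 and beclin-1. Levels were normalised to β-actin, and means ± SD taken from three independent assays.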

HT-29 [24] = test: Induction of apoptosis in human HT-29 cells assessed as increase in cleaved PARP protein level incubated for 72 hrs by Western blot analysis; type: functional, cell-based; in short: as §5
HT-29 [25] = test: Induction of apoptosis in human HT-29 cells assessed as increase in cleaved caspase-3 protein level incubated for 72 hrs by Western blot analysis; type: functional, cell-based; in short: as §5

In the case of `COc1cc(-c2nc(NC(=O)OCC3=CCCCC3=O)cc3c2[nH]c2ccccc23)cc(OC)c1OC`, the Drug metabolism [1] was “Metabolite_Detected”, the Drug metabolism [2] was “Metabolite_Notdetected” and the Drug metabolism [3] was “Metabolite_Notdetected”. The Drug metabolism [4] was “Metabolite_Notdetected”, the Drug metabolism [5] was “Metabolite_Notdetected” and the Drug metabolism [6] was “Metabolite_Notdetected”. The Drug metabolism [7] was “Metabolite_Notdetected”, the Drug metabolism [8] was “Metabolite_Notdetected” and the Drug metabolism [9] was “Metabolite_Notdetected”. For the same compound, the Drug metabolism [10] was “Metabolite_Notdetected”, the Drug metabolism [11] was “Metabolite_Notdetected” and the Drug uptake [12] was “Not Active”. For the same compound, the Drug uptake [13] was “Not Active”, the pIC50 [14] was 5.36 and the pIC50 [15] was 4.63. The Drug uptake [16] was “Active”, the LD50 at 336 h [17] was 475 mg/kg and the Activity [18] was “Non-Toxic”. For the same compound, the Activity [19] was “Non-Toxic”, the Activity [20] was “Non-Toxic” and the survival at 336 h [21] was 10%. The Activity [22] was “Non-Toxic”, the Activity (HT-29 [23]) was “Dose-dependent effect” and the Activity (HT-29 [24]) was “Dose-dependent effect”. For the same compound, the Activity (HT-29 [25]) was “Dose-dependent effect”.
